Measured values taken from ChEMBL document CHEMBL1157586 (Bioorg Med Chem, 2010).
The source made the active and inactive calls. The calls are words filed in the database; no cut-off is given here.

Key:
HCT-116 [1] = experiment: Antitumor activity against human HCT116 cells xenografted in BALB/c nu/nu mouse assessed as inhibition of tumor growth at 20 mg/kg, iv QD for 10 consecutive days measured every 3 days post last dose; format: functional; details: HCT-116, read-out: INH
Summary of the method: (§1)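 Human tumor xenografts (A2780 ovarian, HCT-116 colon, BX-PC3 pancreatic) in mice. Compound dissolved in 5% dextrose and given iv once daily for 10 consecutive days; A2780 curves show dosing from day 8. Doses were 10, 20 and 30 mg/kg for A2780, and 10 and 20 mg/kg for HCT-116 and BX-PC3. Controls received vehicle. Tumor growth inhibition taken at end of treatment; body weight tracked.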

A2780 [2] = experiment: Cell cycle arrest in human A2780 cells assessed as accumulation at G0/G1 phase at 3 uM after 24 hrs by FACS analysis; format: functional
Summary of the method: (§2)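 A2780 cells (ECACC) seeded at 25000 cells/cm² in RPMI 1640, pH 7.4, with 10% FBS, 2 mM L-glutamine and penicillin–streptomycin, at 37 °C in 5% CO₂. After 24 h, treated for 24 h at 1 and 3 µM. Floating and trypsinised adherent cells pooled, PBS-washed, and DNA content analysed by flow cytometry.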

[3] = Antiproliferative activity against human C-433 cells after 72 hrs by SRB assay; format: functional, cell-based; details: C-433, 72 h
A2780 [4] = experiment: Cell cycle arrest in human A2780 cells assessed as accumulation at G0/G1 phase at 1 uM after 24 hrs by FACS analysis; format: functional; summary of the method: as §2
A2780 [5] = experiment: Cell cycle arrest in human A2780 cells assessed as accumulation at G2/M phase at 3 uM after 24 hrs by FACS analysis; format: functional; summary of the method: as §2
[6] = biological target: T1, Cyclin-dependent kinase (Homo sapiens) (UniProt P06493+P11802+P24941+Q00535+Q00534+P50613+Q00526+Q00536+Q07002+P49336+Q00537+P21127+Q96Q40+Q9BWU1+O94921+P50750+Q15131+Q14004+Q8IZL9+Q9NYV4); experiment: Inhibition of CDK in human A2780 cells assessed as reduction of hyperphosphorylated form of retinoblastoma protein at 3 uM by immunohistochemistry; format: cell-based
COLO 205 = experiment: Antiproliferative activity against human COLO205 cells after 72 hrs by SRB assay; format: functional, cell-based; details: COLO 205, 72 h
A2780 [7] = experiment: Inhibition of cellular DNA synthesis in human A2780 cells assessed as BrdU incorporation into nuclear DNA at 3 uM after 24 hrs by Hoechst 33342 staining-based microscopic analysis; format: functional; parameters: scale not given: the % may be the effect or the level left
Summary of the method: (§3)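 A2780 human ovarian adenocarcinoma cells were seeded at 25000 cells/cm² in RPMI 1640 pH 7.4 with 10% FBS, 2 mM L-glutamine and penicillin–streptomycin. They were kept at 37 °C in 5% CO₂. After 24 h they were exposed to compound for 24 h. Floating and adherent cells were harvested with trypsin/EDTA, washed in PBS, and split for flow cytometry, immunoblot and BrdU incorporation.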

A-375 = experiment: Antiproliferative activity against human A375 cells after 72 hrs by SRB assay; format: functional, cell-based; details: A-375, 72 h
DU-145 = experiment: Antiproliferative activity against human DU145 cells after 72 hrs by SRB assay; format: functional, cell-based; details: DU-145, 72 h
[8] = Inhibition of STK2 by scintillation proximity assay
A2780 [9] = experiment: Cell cycle arrest in human A2780 cells assessed as accumulation at S phase at 1 uM after 24 hrs by FACS analysis; format: functional; summary of the method: as §2
A2780 [10] = experiment: Antitumor activity against human A2780 cells xenografted in iv dosed BALB/c nu/nu mouse assessed as reduction of BrdU incorporation into cellular DNA at 30 mg/kg, iv for 5 days by immunohistochemistry
[11] = Inhibition of PDGFR by scintillation proximity assay
HCT-116 [12] = experiment: Antiproliferative activity against human HCT116 cells after 72 hrs by SRB assay; format: functional, cell-based; details: HCT-116, 72 h
PC-3 = experiment: Antiproliferative activity against human PC3 cells after 72 hrs by SRB assay; format: functional, cell-based; details: PC-3, 72 h
A2780 [13] = experiment: Cell cycle arrest in human A2780 cells assessed as accumulation at G2/M phase at 1 uM after 24 hrs by FACS analysis; format: functional; summary of the method: as §2
[14] = Inhibition of CK2 by scintillation proximity assay
BXPC-3 [15] = experiment: Antitumor activity against human BxPC3 cells xenografted in BALB/c nu/nu mouse assessed as inhibition of tumor growth at 20 mg/kg, iv QD for 10 consecutive days measured every 3 days post last dose; format: functional; summary of the method: as §1
Mus musculus = experiment: Inhibition of CDK in human A2780 cells xenografted in iv dosed BALB/c nu/nu mouse assessed as reduction of hyperphosphorylated form of retinoblastoma protein at 30 mg/kg, iv for 5 days by immunohistochemistry; format: functional, organism-based; parameters: dose 30 mg/kg
Summary of the method: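 Mice bearing A2780 xenografts given 30 mg/kg iv for 5 days; vehicle controls. Tumors analysed by immunohistochemistry for BrdU and phospho-pRb positive cells. For BrdU, sections were denatured and pretreated with 4 N HCl and proteinase K, then stained with the Dako ARK kit and counterstained with hematoxylin. Automated quantitative image analysis done by two observers.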

BXPC-3 [16] = experiment: Antiproliferative activity against human BxPC3 cells after 72 hrs by SRB assay; format: functional, cell-based; details: BXPC-3, 72 h
[17] = biological target: T1, Cyclin-dependent kinase (Homo sapiens); experiment: Inhibition of CDK in human A2780 cells assessed as accumulation of hypophosphorylated form of retinoblastoma protein at 1 uM by immunohistochemistry; format: cell-based
A2780 [18] = experiment: Cell cycle arrest in human A2780 cells assessed as accumulation at sub-G1 phase at 3 uM after 24 hrs by FACS analysis; format: functional; summary of the method: as §2
HCT-116 [19] = experiment: Antitumor activity against human HCT116 cells xenografted in iv dosed BALB/c nu/nu mouse assessed as inhibition of tumor growth administered QD for 10 consecutive days measured every 3 days post last dose; format: functional, organism-based; summary of the method: as §1
MCF7 = experiment: Antiproliferative activity against human MCF7 cells after 72 hrs by SRB assay; format: functional, cell-based; details: MCF7, 72 h
[20] = Inhibition of SULU1 by scintillation proximity assay
A2780 [21] = experiment: Inhibition of cellular DNA synthesis in human A2780 cells assessed as BrdU incorporation into nuclear DNA at 1 uM after 24 hrs by Hoechst 33342 staining-based microscopic analysis; format: functional; parameters: scale not given: the % may be the effect or the level left; summary of the method: as §3
A2780 [22] = experiment: Cell cycle arrest in human A2780 cells assessed as accumulation at S phase at 3 uM after 24 hrs by FACS analysis; format: functional; summary of the method: as §2
[23] = biological target: T1, Cyclin-dependent kinase (Homo sapiens); experiment: Inhibition of CDK in human A2780 cells assessed as accumulation of hypophosphorylated form of retinoblastoma protein at 3 uM by immunohistochemistry; format: cell-based
[24] = Inhibition of NIM by scintillation proximity assay
A2780 [25] = experiment: Antitumor activity against human A2780 cells xenografted in BALB/c nu/nu mouse assessed as inhibition of tumor growth at 30 mg/kg, iv QD for 10 consecutive days measured every 3 days post last dose; format: functional; summary of the method: as §1
[26] = biological target: T1, Cyclin-dependent kinase (Homo sapiens); experiment: Inhibition of CDK in human A2780 cells assessed as reduction of hyperphosphorylated form of retinoblastoma protein at 1 uM by immunohistochemistry; format: cell-based
A2780 [27] = experiment: Antiproliferative activity against human A2780 cells after 72 hrs by CellTiter-Glo luminescence assay; details: A2780, 72 h
A2780 [28] = experiment: Antitumor activity against human A2780 cells xenografted in iv dosed BALB/c nu/nu mouse assessed as inhibition of tumor growth administered QD for 10 consecutive days measured every 3 days post last dose; format: functional, organism-based; summary of the method: as §1

CC(C)CC(=O)Nc1n[nH]c2c1CN(C(=O)C1CCN(C)CC1)C2(C)C [PHA-793887]
inhibition in vivo at 20 mg/kg (HCT-116 [1]): 81% | Activity (A2780 [2]): -11% | IC50 [3]: 285 nM | Activity (A2780 [4]): 25% | Activity (A2780 [5]): 263% | Activity [6]: Active | IC50 (COLO 205): 188 nM | Activity (A2780 [7]): -100% | IC50 (A-375): 396 nM | IC50 (DU-145): 303 nM | IC50 [8]: > 10 µM | Activity (A2780 [9]): -76% | Activity (A2780 [10]): Active | IC50 [11]: > 10 µM | IC50 (HCT-116 [12]): 163 nM | IC50 (PC-3): 601 nM | Activity (A2780 [13]): 62% | IC50 [14]: > 10 µM | inhibition in vivo at 20 mg/kg (BXPC-3 [15]): 84% | Activity (Mus musculus): Active | IC50 (BXPC-3 [16]): 3.44 µM | Activity [17]: Active | Activity (A2780 [18]): 26.2% | Activity (HCT-116 [19]): Dose-dependent effect | IC50 (MCF7): 1280 nM | IC50 [20]: > 10 µM | Activity (A2780 [21]): -85% | Activity (A2780 [22]): -48% | Activity [23]: Active | IC50 [24]: > 10 µM | inhibition in vivo at 30 mg/kg (A2780 [25]): 76% | Activity [26]: Active | IC50 (A2780 [27]): 90 nM | Activity (A2780 [28]): Dose-dependent effect
